Measured values of several laboratories.
pEC50, pIC50: −log10 of the molar value.
Read-out: cell growth or viability

| Structure (SMILES) | cell line | test | conditions | quantity | result |
| --- | --- | --- | --- | --- | --- |
| COc1cccc(Oc2ccccc2NC(=O)CNC(=O)c2cccc3ccccc23)c1 | NCI/ADR-RES | SRB | 48 h | GI50 | 240 nM |
| Cc1cc(C)n(C(=S)[S][Au][PH](CCCCCC[PH]([Au][S]C(=S)n2nc(C)cc2C)(c2ccccc2)c2ccccc2)(c2ccccc2)c2ccccc2)n1 | NCI/ADR-RES | SRB | – | GI50 | 1300 nM |
| CC1=C(O)C(=O)C=C2C1=CC=C1[C@@]2(C)CC[C@@]2(C)[C@@H]3C[C@](C)(C(=O)OCCCBr)CC[C@]3(C)CC[C@]12C | MGC-803 | MTT | 48 h | pIC50 | 6.40 |
| Cn1nnc2c(C(N)=O)ncn2c1=O | HGC-27 | – | – | pEC50 | 3.75 |
| COc1ccc(-c2ccc(-c3ccc(C(=N)N)nc3)s2)cc1Cl | NCI/ADR-RES | SRB | – | GI50 | 2010 nM |
| C=CC(=O)N1CCN(c2nc(=O)n(-c3c(C)ccnc3C(C)C)c3nc(-c4c(O)cccc4F)c(F)cc23)[C@@H](C)C1 | GP2d | – | 5 days | pEC50 | < 5.00 |
| O=C(O)c1ccc(CN2CCC(CN[C@@H]3C[C@H]3c3ccccc3)CC2)cc1 | NCI-H510A | resazurin | 10 days | pEC50 | 6.96 |
| S=C([S][Au-][P+](CCCCCC[P+]([Au-][S]C(=S)n1cccn1)(c1ccccc1)c1ccccc1)(c1ccccc1)c1ccccc1)n1cccn1 | NCI/ADR-RES | SRB | – | GI50 | 3990 nM |
| C=CC(=O)N1CCN(c2cc(-c3noc([C@@]4(C)CCCc5sc(N)c(C#N)c54)n3)nc(N3CCN(C)C[C@@H]3C)c2)CC1 | GP2d | – | 5 days | pEC50 | 5.35 |
| COc1ccc(-c2ccc(-c3ccc(C(=N)N)nc3)s2)cc1 | NCI/ADR-RES | SRB | – | GI50 | 1940 nM |
| CN1CCN(C(=O)[C@H](CCCN[C@@H]2C[C@H]2c2ccc(F)cc2)NC(=O)c2ccc(-n3ccnn3)cc2)CC1 | NCI-H510A | resazurin | 10 days | pEC50 | 7.98 |
